Results reported in ChEMBL document CHEMBL1955763, “Antimicrobial activity of sulfonamides containing 5-chloro-2-hydroxybenzaldehyde and 5-chloro-2-hydroxybenzoic acid scaffold” (Eur J Med Chem, 2012).
Values after ≈ are worked out from the molar mass of the structure shown.

Key:
Format in all cases: functional
[1] = system: Mycobacterium tuberculosis; assay: Antimycobacterial activity against Mycobacterium tuberculosis H37Rv 331/88 after 14 days; settings: H37Rv 331/88, 336 h
[2] = system: Mycobacterium tuberculosis; assay: Antimycobacterial activity against Mycobacterium tuberculosis H37Rv 331/88 after 21 days; settings: H37Rv 331/88, 504 h
Outline: (§1)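 Micromethod in Sula semisynthetic medium, with compounds added as DMSO solutions over a two-fold series from 1000 down to 1. Inoculum for M. avium 330/88 was a 10⁻⁵ dilution. Plates were incubated at 37 °C and MIC was read after 14 and 21 days.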

Mycobacterium avium [3] = assay: Antimycobacterial activity against isoniazid-, rifampicin-, ofloxacin-, ethambutol-resistant Mycobacterium avium 330/88 after 14 days; settings: 330/88, 336 h; outline: as §1
Mycobacterium avium [4] = assay: Antimycobacterial activity against isoniazid-, rifampicin-, ofloxacin-, ethambutol-resistant Mycobacterium avium 330/88 after 21 days; settings: 330/88, 504 h; outline: as §1
Mycobacterium kansasii [5] = assay: Antimycobacterial activity against Mycobacterium kansasii 235/80 after 7 days; settings: 235/80, 168 h
Outline: (§2)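 Micromethod MIC in Sula semisynthetic medium, with compounds added as DMSO solutions at […]. Incubation at 37 °C. Inocula: M. kansasii 235/80 at dilution 10⁻⁴, clinical isolate 6509/96 at 10⁻⁵.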

Mycobacterium kansasii [6] = assay: Antimycobacterial activity against Mycobacterium kansasii 235/80 after 14 days; settings: 235/80, 336 h; outline: as §2
Mycobacterium kansasii [7] = assay: Antimycobacterial activity against Mycobacterium kansasii 235/80 after 21 days; settings: 235/80, 504 h; outline: as §2
Mycobacterium kansasii [8] = assay: Antimycobacterial activity against Mycobacterium kansasii 6509/96 after 7 days; settings: 6509/96, 168 h; outline: as §2
Mycobacterium kansasii [9] = assay: Antimycobacterial activity against Mycobacterium kansasii 6509/96 after 14 days; settings: 6509/96, 336 h; outline: as §2
Mycobacterium kansasii [10] = assay: Antimycobacterial activity against Mycobacterium kansasii 6509/96 after 21 days; settings: 6509/96, 504 h; outline: as §2
Staphylococcus aureus [11] = assay: Antibacterial activity against Staphylococcus aureus CCM 4516/08 after 24 hrs by broth microdilution method; settings: CCM 4516/08, 24 h
Outline: (§3)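 Microdilution broth method modified from M07-A07, in Mueller-Hinton broth at pH 7.4 (±0.2). Compounds were dissolved in DMSO. Inoculum was made in sterile water to 0.5 McFarland (1.5 × 10⁸ CFU/mL). MIC was taken as IC₉₀, meaning ≥90% growth reduction versus the drug-free control. Growth was read visually and by absorbance at 540 nm.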

Staphylococcus aureus [12] = assay: Antibacterial activity against Staphylococcus aureus CCM 4516/08 after 48 hrs by broth microdilution method; settings: CCM 4516/08, 48 h
Outline: (§4)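 Broth microdilution modified from standard M07-A07 in Mueller-Hinton broth at pH 7.4 (±0.2). Compounds were dissolved in DMSO. Inoculum in sterile water was adjusted to 0.5 McFarland (1.5 × 10⁸ CFU/mL). MIC was taken as IC₉₀, i.e. ≥90% growth reduction versus control, read visually and spectrophotometrically at 540 nm.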

Staphylococcus aureus [13] = assay: Antibacterial activity against methicillin-resistant Staphylococcus aureus H 5996/08 after 24 hrs by broth microdilution method; settings: H 5996/08, 24 h; outline: as §3
Staphylococcus aureus [14] = assay: Antibacterial activity against methicillin-resistant Staphylococcus aureus H 5996/08 after 48 hrs by broth microdilution method; settings: H 5996/08, 48 h; outline: as §3
[15] = system: Staphylococcus epidermidis; assay: Antibacterial activity against methicillin-resistant Staphylococcus epidermidis H 6966/08 after 24 hrs by broth microdilution method; settings: H 6966/08, 24 h; outline: as §3
[16] = system: Staphylococcus epidermidis; assay: Antibacterial activity against methicillin-resistant Staphylococcus epidermidis H 6966/08 after 48 hrs by broth microdilution method; settings: H 6966/08, 48 h; outline: as §3
Trichosporon asahii = assay: Antifungal activity against Trichosporon asahii 1188 after 24 hrs by broth microdilution method; settings: Trichosporon asahii, 1188, 24 h
Outline: (§5)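 Microdilution broth per CLSI M27-A3 (yeasts) or M38-A2 (moulds) in RPMI 1640 with glutamine, buffered to pH 7.0 with 0.165 mol MOPS. Compounds were in DMSO. Final inoculum was 5 × 10³ ± 0.2 CFU/mL. Other conditions matched the antibacterial assay, with MIC as IC₉₀ read visually and at 540 nm. Determined twice, in duplicate.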

Aspergillus fumigatus = assay: Antifungal activity against Aspergillus fumigatus 231 after 24 hrs by broth microdilution method; settings: Aspergillus fumigatus, 231, 24 h; outline: as §5
Lichtheimia corymbifera = assay: Antifungal activity against Absidia corymbifera 272 after 24 hrs by broth microdilution method; settings: Lichtheimia corymbifera, 272, 24 h; outline: as §5
[17] = system: Trichophyton mentagrophytes; assay: Antifungal activity against Trichophyton mentagrophytes 445 after 24 hrs by broth microdilution method; settings: Trichophyton mentagrophytes, 445, 24 h
Candida albicans = assay: Antifungal activity against Candida albicans ATCC 44857 after 24 hrs by broth microdilution method; settings: ATCC 44857, 24 h; outline: as §5
Candida tropicalis = assay: Antifungal activity against Candida tropicalis 156 after 24 hrs by broth microdilution method; settings: Candida tropicalis, 156, 24 h; outline: as §5
Nakaseomyces glabratus = assay: Antifungal activity against Candida glabrata 20/I after 24 hrs by broth microdilution method; outline: as §5
Pichia kudriavzevii = assay: Antifungal activity against Candida krusei E58 after 24 hrs by broth microdilution method; settings: E58, 24 h; outline: as §5
Escherichia coli = assay: Antibacterial activity against Escherichia coli CCM 4517 after 24 hrs by broth microdilution method; settings: CCM 4517, 24 h; outline: as §4

SMILES | MIC [1] | MIC [2] | MIC (Mycobacterium avium [3]) | MIC (Mycobacterium avium [4]) | MIC (Mycobacterium kansasii [5]) | MIC (Mycobacterium kansasii [6]) | MIC (Mycobacterium kansasii [7]) | MIC (Mycobacterium kansasii [8]) | MIC (Mycobacterium kansasii [9]) | MIC (Mycobacterium kansasii [10]) | MIC (Staphylococcus aureus [11]) | MIC (Staphylococcus aureus [12]) | MIC (Staphylococcus aureus [13]) | MIC (Staphylococcus aureus [14]) | MIC [15] | MIC [16] | MIC (Trichosporon asahii) | MIC (Aspergillus fumigatus) | MIC (Lichtheimia corymbifera) | MIC [17] | further results
O=C(Nc1ccc(S(=O)(=O)Nc2ncccn2)cc1)c1cc(Cl)ccc1O | 125 µM (≈ 50.6 µg/mL) | 250 µM (≈ 101 µg/mL) | 62.5 µM (≈ 25.3 µg/mL) | 62.5 µM (≈ 25.3 µg/mL) | 4 µM (≈ 1.62 µg/mL) | 8 µM (≈ 3.24 µg/mL) | 16 µM (≈ 6.48 µg/mL) | 4 µM (≈ 1.62 µg/mL) | 8 µM (≈ 3.24 µg/mL) | 8 µM (≈ 3.24 µg/mL) | 125 µM (≈ 50.6 µg/mL) | 125 µM (≈ 50.6 µg/mL) | 31.2 µM (≈ 12.7 µg/mL) | 31.2 µM (≈ 12.7 µg/mL) | > 500 µM | > 500 µM | – | – | – | – | –
O=C(Nc1ccc(S(=O)(=O)Nc2nccs2)cc1)c1cc(Cl)ccc1O | 250 µM (≈ 102 µg/mL) | 250 µM (≈ 102 µg/mL) | 250 µM (≈ 102 µg/mL) | 250 µM (≈ 102 µg/mL) | 8 µM (≈ 3.28 µg/mL) | 16 µM (≈ 6.56 µg/mL) | 16 µM (≈ 6.56 µg/mL) | 8 µM (≈ 3.28 µg/mL) | 8 µM (≈ 3.28 µg/mL) | 8 µM (≈ 3.28 µg/mL) | > 125 µM | > 125 µM | > 125 µM | > 125 µM | > 125 µM | > 125 µM | > 125 µM | > 125 µM | > 125 µM | > 125 µM | MIC (Candida albicans): > 125 µM; MIC (Candida tropicalis): > 125 µM; MIC (Nakaseomyces glabratus): > 125 µM; MIC (Pichia kudriavzevii): > 125 µM
Cc1cc(C)nc(NS(=O)(=O)c2ccc(/N=C/c3cc(Cl)ccc3O)cc2)n1 | 250 µM (≈ 104 µg/mL) | 500 µM (≈ 208 µg/mL) | 62.5 µM (≈ 26.1 µg/mL) | 125 µM (≈ 52.1 µg/mL) | 62.5 µM (≈ 26.1 µg/mL) | 125 µM (≈ 52.1 µg/mL) | 250 µM (≈ 104 µg/mL) | 125 µM (≈ 52.1 µg/mL) | 125 µM (≈ 52.1 µg/mL) | 250 µM (≈ 104 µg/mL) | 250 µM (≈ 104 µg/mL) | 500 µM (≈ 208 µg/mL) | 125 µM (≈ 52.1 µg/mL) | 250 µM (≈ 104 µg/mL) | > 500 µM | > 500 µM | > 125 µM | > 125 µM | > 125 µM | > 125 µM | MIC (Escherichia coli): 500 µM (≈ 208 µg/mL); MIC (Candida albicans): > 125 µM; MIC (Candida tropicalis): > 125 µM; MIC (Nakaseomyces glabratus): > 125 µM; MIC (Pichia kudriavzevii): > 125 µM
NNC(=O)c1ccncc1 [ISONIAZID] | 0.5 µM (≈ 0.0686 µg/mL) | 1 µM (≈ 0.137 µg/mL) | > 250 µM | > 250 µM | > 250 µM | > 250 µM | > 250 µM | 4 µM (≈ 0.549 µg/mL) | 4 µM (≈ 0.549 µg/mL) | 8 µM (≈ 1.1 µg/mL) | – | – | – | – | – | – | – | – | – | – | –
Nc1ccc(S(=O)(=O)Nc2ncccn2)cc1 [SULFADIAZINE] | 32 µM (≈ 8.01 µg/mL) | 62.5 µM (≈ 15.6 µg/mL) | 62.5 µM (≈ 15.6 µg/mL) | 62.5 µM (≈ 15.6 µg/mL) | 16 µM (≈ 4 µg/mL) | 16 µM (≈ 4 µg/mL) | 32 µM (≈ 8.01 µg/mL) | 8 µM (≈ 2 µg/mL) | 8 µM (≈ 2 µg/mL) | 8 µM (≈ 2 µg/mL) | 500 µM (≈ 125 µg/mL) | > 500 µM | 500 µM (≈ 125 µg/mL) | > 500 µM | > 500 µM | > 500 µM | – | – | – | – | –
Cc1cc(C)nc(NS(=O)(=O)c2ccc(N)cc2)n1 [SULFAMETHAZINE] | 62.5 µM (≈ 17.4 µg/mL) | 125 µM (≈ 34.8 µg/mL) | 32 µM (≈ 8.91 µg/mL) | 62.5 µM (≈ 17.4 µg/mL) | 16 µM (≈ 4.45 µg/mL) | 32 µM (≈ 8.91 µg/mL) | 125 µM (≈ 34.8 µg/mL) | 16 µM (≈ 4.45 µg/mL) | 16 µM (≈ 4.45 µg/mL) | 32 µM (≈ 8.91 µg/mL) | 500 µM (≈ 139 µg/mL) | > 500 µM | 500 µM (≈ 139 µg/mL) | > 500 µM | > 500 µM | > 500 µM | – | – | – | – | –
